Test results as given in publication PMC3662534 (Molecular cancer therapeutics, 2009).
“Also recorded” adds a separate entry of the source. Positions of bridges follow the written chain, without caps; N, C: chain ends. Non-standard residues stand in square brackets, D forms with d. Residues, ends and D or L forms follow the SMILES beside them. *: point of attachment. DTPA = O=C(O)CN(CCN(CC(=O)O)CC(=O)O)CCN(CC(=O)O)CC(=O)*; dPen = CC(C)(S)[C@@H](N)C(=O)O

How the values were obtained:
[1] = test system: Hek293 cells expressing MC4R and/or CCK2R; assay: Cytotoxicity, celltiter-Glo luminescent cell viability assay; type: cell-based, human; details: 1 μM, dual receptor expressing (target) cells, 24 and 48 h
Hek293/MC4R/CCK2R cells = assay: Cell fluorescence imaging of Cy5 labeled ligand binding and internalization; type: cell-based, human
Method in brief: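 Live stable Hek293/MC4R/CCK2R cells on coverslips were held in a 37°C stage chamber. Cells were incubated with 0.8 nM Cy5-tagged heterobivalent ligand (15 sec, or 3 min in the legend) and rinsed with ligand-free medium. Images were taken immediately and 7 min later by CCD camera, with Cy5 excitation at 640 nm (20 nm bandpass) and emission at 690 nm (30 nm filter).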

[2] = target: human delta-opioid receptor (δOR) (Homo sapiens, UniProt P41143); details: saturation binding to δOR in CHO/MC4R/δOR cells
Chain of human delta-opioid receptor (δOR) (P41143 whole entry): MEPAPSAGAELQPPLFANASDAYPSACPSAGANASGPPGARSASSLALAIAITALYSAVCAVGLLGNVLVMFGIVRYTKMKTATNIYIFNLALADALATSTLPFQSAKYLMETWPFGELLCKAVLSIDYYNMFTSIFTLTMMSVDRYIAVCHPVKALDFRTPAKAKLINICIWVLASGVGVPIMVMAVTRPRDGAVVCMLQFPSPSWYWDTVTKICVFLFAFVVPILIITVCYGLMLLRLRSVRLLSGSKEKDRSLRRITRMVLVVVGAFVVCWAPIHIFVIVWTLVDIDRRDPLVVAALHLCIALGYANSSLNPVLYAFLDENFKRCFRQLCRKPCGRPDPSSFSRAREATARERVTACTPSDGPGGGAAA

cholecystokinin-8 [CCK] was tested, and the cell viability [1] was “reduced viability; also recorded: toxicity”.

For “Ac-MSH7-PEGO-[Pro-Gly]3-Lys(Cy5)-PEGO-CCK6-NH2”, the “internalization of receptor/ligand complex” value (Hek293/MC4R/CCK2R cells; by 10 minutes, no significant loss of ligand on adding CCK ligand 50 μM) was “substantially internalized” and the “binding to the cell surface (Cy5 fluorescence)” value (Hek293/MC4R/CCK2R cells; immediately following incubation, 15 sec with 0.8 nM) was “significant binding to the cell surface”.

For `CC1(C)SSC[C@@H](C(=O)N[C@@H](Cc2ccccc2)C(=O)N[C@@H](CCCCNC(=O)CN(CCN(CCN(CC(=O)O)CC(=O)O)CC(=O)O)CC(=O)O)C(N)=O)NC(=O)[C@H](Cc2ccccc2)NC(=O)CNC(=O)[C@@H]1NC(=O)[C@@H](N)Cc1ccc(O)cc1` [Eu-DPLCE, H-Tyr-c[DPen-Gly-Phe-Cys]-Phe-Lys(Eu-(DTPA))-NH2] (H-Y[dPen]GFCFK(DTPA)-NH2; disulfide 2-5), the Bmax [2] was 24,000 ± 2,000 AFU.
